From PubChem
A selection: hits, their analogues and other compounds. The true share with any hit is near 2.2%.
Scp-1 inhibitor: Scp-1 phosphatase inhibitors, primary screen, biochemical, colorimetric, uHTS; AID 493091, 2011; Recombinant Scp1, phosphopeptide, malachite green phosphate absorbance; hit rate 0.88% among 340,000; Carboxy-terminal domain RNA polymerase II polypeptide A small phosphatase 1 (Homo …; inhibition, % at 20 µM;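 active means inhibition above about 50% at 20 µM, limit read from the data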;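 further: plate controls were DMSO wells with enzyme for no effect and wells lacking enzyme for full effect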
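Material – SCP-1 phosphatase catalytic domain, residues 76-261 · Buffer or medium – Acidic Tris acetate buffer with magnesium and detergent · Also added – Phospho 17-mer peptide substrate · Compound – single 20 µM dose, 1% DMSO · Times – 45 min room-temperature reaction, 5 min colour, 30 min stabiliser · Technique – Phosphate-binding colour reagent, absorbance read at 630 nm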
STEP inh: STEP phosphatase inhibitors, primary screen, biochemical, fluorescence intensity, uHTS; recombinant STEP, OMFP fluorogenic substrate; inhibition, % at 20 µM; hit rate 0.25% among 360,000;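 active means inhibition at 20 µM, scaled per plate between control wells, above about 37%, limit read from the data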;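 further: 0% = DMSO with enzyme and substrate and 100% = substrate only without enzyme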
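medium = Bis-Tris buffer pH 6.0, 2.5 mM DTT, 0.005% Tween 20 | test system = STEP (striatal-enriched tyrosine phosphatase) enzyme, cell-free | measure = normalized % inhibition | compound dosing = 20 µM, 1% DMSO | also added = 25 µM OMFP | schedule = reaction 20 min, ambient temperature | measured by = fluorescence read at 480 nm ex / 540 nm em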
SUMO1-SIM PPI: modulators of SUMO1 protein-protein interactions, primary screen, biochemical, uHTS; SUMO1 binding to a labelled peptide, TR-FRET, 1 h; Small ubiquitin-related modifier 1 (Homo sapiens), P63165; hit rate 0.33% among 360,000; AID 602429, 2012; inhibition, % at 20 µM; in the data active means inhibition above about 37%
Target sequence (P63165 whole entry, looked up): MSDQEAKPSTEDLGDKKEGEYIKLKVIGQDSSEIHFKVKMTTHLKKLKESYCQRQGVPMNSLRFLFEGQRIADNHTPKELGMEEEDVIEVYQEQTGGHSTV
DNMT1 inh: human DNMT1 methyltransferase inhibitors, primary screen, biochemical, molecular beacon, fluorescence, HinP1I cleavage, uHTS | hit rate 0.83% among 360,000 | AID 588458, 2011 | inhibition (reported as % activation of signal), % at 10 µM; in the data active means inhibition above about 50%
LMPTP block: LMPTP phosphatase inhibitors, primary screen, biochemical, fluorescence intensity, uHTS; hit rate 0.22% among 360,000; inhibition, % at 20 µM; recombinant LMPTP-A, OMFP fluorogenic substrate;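 active means compounds that cut the enzyme signal by at least half of the control window in the single-dose screen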;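 further: plate controls were DMSO wells with enzyme plus substrate for no effect and substrate without enzyme for full effect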
Target sequence (P24666 whole entry, looked up): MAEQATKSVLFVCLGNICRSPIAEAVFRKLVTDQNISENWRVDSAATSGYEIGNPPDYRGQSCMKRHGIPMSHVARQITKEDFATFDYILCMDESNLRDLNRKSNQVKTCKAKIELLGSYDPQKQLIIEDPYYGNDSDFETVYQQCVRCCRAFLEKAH
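Assay system: LMPTP-A phosphatase enzyme | Input: 0.625 nM enzyme | Also added: Fluorogenic phosphatase substrate OMFP at 400 µM final | Compound dosing: One test concentration per compound, 20 µM, with 3% DMSO overall | Schedule: 50 min enzyme reaction at room temperature, protected from light | Signal: Fluorescence intensity | Benchmarks: no-enzyme and uninhibited controls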
GRK2 aptamer HTS: compounds blocking aptamer binding on GRK2 – biochemical, human GRK2, bead flow cytometry, HTS, primary screen | Beta-adrenergic receptor kinase 1 (Homo sapiens), P25098 | FAM-aptamer displacement from GRK2 | inhibition of aptamer binding, % at 10 µM | hit rate 0.59% among 330,000 | AID 488847, 2010;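 active means inhibition of aptamer binding above 40%, roughly 3 SD of noise, on plates passing a quality check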;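 further: median bead fluorescence of bound FAM aptamer so fluorescent compounds give negative values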
Numbers without * were called inactive; nt = no result given; ! = a repeat was not active.

SMILES	Scp-1 inhibitor	STEP inh	SUMO1-SIM PPI	DNMT1 inh	LMPTP block	GRK2 aptamer HTS
CC(NCC(O)COCc1ccc(Cl)cc1)c1ccccc1 (stereo unspecified)	-13	-3	65*	3	-2	0
CCOC(=O)CCCCCC(=O)Nc1ccc2c(c1)C(=O)N([C@H](C)CO)C[C@H](C)[C@@H](CN(C)C(=O)Nc1ccccc1)OCCCC[C@@H](C)O2	nt	-2	-2	-1	0	nt
CC1(C(=O)NCC2CC2)CCN1C(=O)C1(c2ccccc2)CC1 (stereo unspecified)	nt	-3	5	16	-1	nt
COc1ccc(C(=O)NC(=S)Nc2cccc3ncccc23)cc1[N+](=O)[O-]	-10	3	56*	-9	13	0
CC(C)Oc1ccc(C(=O)Nc2ccc(N3CCCC3)cc2)cc1	3	-4	-34	53*	5	0
Cc1cc(N2O[C@H]3C=C[C@@H]2C3)no1	4	-3	-19	4	-1	10
CC(NC1=CC(=O)c2cccnc2C1=O)C(O)c1ccccc1 (stereo unspecified)	0	1	-18	72*	7	nt
O=C(NNC(=O)c1cc2cc(Br)ccc2oc1=O)c1ccc(O)cc1O	60*	49*	-17	4	54*	4
FC(F)(F)C1=Nc2cccc3cccc(c23)N1	-1	18	117*	108*	87*	nt
CN(C)CCNC(=O)c1cccc2nc3cccc(F)c3nc12	-5	0	-56	55*	0	nt
CC1CCCN(CCCNC(=O)C2CC(=O)N(c3ccc(F)c(Cl)c3)C2)C1 (stereo unspecified)	-11	-1	42*	-3	-1	0
CCC(=O)OC1(C)C(=O)C2=COC(c3ccc(OC)cc3)=CC2=C(Br)C1=O (stereo unspecified)	-7	-1	50*	-4	4	0
COc1ncnc2c1ncn2CCCNCc1ccccn1	nt	1	0	0	-1	nt
O=c1cc2oc3cc(O)c(O)cc3c(-c3ccccc3[N+](=O)[O-])c-2cc1O	5	22	27	-5	90*	6
CCOc1cccc(CNc2ccc(O)cc2)c1OCc1ccc(Cl)cc1Cl	-5	10	68*	-28	17	2
COc1ccccc1-c1cn(CC[C@@H]2CC[C@H](NC(=O)C3CCC3)[C@@H](CO)O2)nn1	nt	nt	4	nt	-2	nt
CCOc1ccc(C(=O)COC(=O)Cc2n[nH]c(=O)c3ccccc23)cc1	-9	1	48*	-2	0	0
O=C(c1cc2nc(-c3ccccc3)cc(C(F)(F)F)n2n1)N1CCOCC1	-2	-2	-17	2	0	2
O=C(COc1ccccc1Cl)Nc1cc(NC(=O)COc2ccccc2Cl)cc(C(=O)O)c1	73*	30	20	4	31	5
O=C(Nc1nccs1)c1cn(-c2ccccc2)nc1-c1ccncc1	-3	4	44*	-1	1	0
Cc1ccc(-c2ccc(/C=C3\C(=O)ON=C3c3ccccc3)o2)c([N+](=O)[O-])c1	-1	2	34	54*	0	0
COc1ccc(-c2nnc(SCC(=O)NCc3ccco3)n2C)cc1	-8	0	2	4	0	0
CCCCNC(=O)c1nc(C2CCN(S(=O)(=O)c3ccc(OC(F)(F)F)cc3)CC2)oc1-c1ccccc1	nt	nt	1	nt	1	nt
CCC1=NNc2cccc3c(OC)ccc1c23	nt	nt	nt	nt	nt	81*
O=C1/C(=C\c2cc(Cl)c(O)c(Cl)c2)SC(=S)N1Cc1ccccc1	17	-151	37	59*	0	0
